# Compound activity (PubChem BioAssay)
# CFTR F508del cor = CFTR F508del correction in bronchial cells | 350,000 tested, 0.36% active | activity (quench increase), % at 7.58 µM | CFBE cells, YFP halide quenching; stimulated with forskolin plus potentiator P3; % fluorescence drop versus neutral controls;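 active = mean added fluorescence quench of at least 8% versus neutral control, with both replicates also reaching 8%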;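 note: cells transiently co-express mutant CFTR-F508del with the halide-sensitive YFP; corrector assay measuring rescue of mutant channel to the surface after 24 h compound exposure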
# MC4R ag barr = agonists of human melanocortin 4 receptor (MC4R) beta-arrestin. 360,000 tested, 0.98% active. U2OS MC4R beta-arrestin complementation, luminescence; percent of melanotan II response, DMSO zero. P32245. activation, % at 8.9 µM;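 active = activation above a per-plate cutoff, the mean activation of sample wells on that plate plus 3 SD, cut at about 8% in these data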
# Target sequence (P32245 whole entry, looked up): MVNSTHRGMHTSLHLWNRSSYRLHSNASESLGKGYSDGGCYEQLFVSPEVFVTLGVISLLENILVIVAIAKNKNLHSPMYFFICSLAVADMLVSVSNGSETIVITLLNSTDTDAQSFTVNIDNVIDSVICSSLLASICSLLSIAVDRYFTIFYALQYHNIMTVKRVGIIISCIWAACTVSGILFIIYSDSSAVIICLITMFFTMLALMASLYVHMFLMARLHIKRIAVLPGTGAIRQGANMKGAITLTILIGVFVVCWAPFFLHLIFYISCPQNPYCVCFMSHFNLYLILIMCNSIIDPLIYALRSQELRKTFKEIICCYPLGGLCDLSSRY
# SMARCA2 act = activators of SMARCA2 function; MG213 cells, MMTV-luciferase reporter, dexamethasone, overnight; activation, % at 9.1 µM; 370,000 tested, 1% active; AID 652017; in the data active = activation above about 7.8%;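 note: 0% = vehicle wells and 100% = reference activator wells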
# MC4R antagonist = antagonists of human melanocortin 4 receptor (MC4R) | inhibition, % at 6.5 µM | P32245 | MC4R-expressing cells, MTII-stimulated cAMP, LANCE TR-FRET | 360,000 tested, 0.48% active;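 active = inhibition above its plate's cutoff, the mean of tested wells on that plate plus 3 SD, cut at about 29% in these data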;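 note: 0% = Melanotan II alone and 100% = Melanotan II plus saturating MCL0020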
#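 Test system: U2OS cells stably expressing human melanocortin 4 receptor (MC4R); also added: Melanotan II challenge; compound: 6.5 µM single dose; timing: 30-min compound preincubation, 1-h Melanotan II challenge, 1-h detection, room temperature; signal: Eu-cAMP/anti-cAMP TR-FRET, emission 671 nm; repeats: one well per compound, no replicates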
# * marks the source's active call; other numbers are inactive results; / = no result shown. Compounds with a hit are over-represented: about 2.1% of the library has one in this group of screens.
SMILES,CFTR F508del cor,MC4R ag barr,SMARCA2 act,MC4R antagonist
COc1ccccc1NC(=O)C(=O)NCC(c1ccco1)N1CCc2ccccc21 (configuration not stated),9.8*,-0.3,-1.5,5.4
C/C=C/c1ccc2c(c1)O[C@@H](CN(C)C(=O)Nc1cccc(F)c1)[C@H](C)CN([C@H](C)CO)S2(=O)=O,8.5*,/,/,/
CN(C)Cc1ccccc1CNC(=O)c1ccc(Cl)c(S(=O)(=O)NC2CC2)c1,3.7,-2.1,2.1,3.8
Cc1noc(C)c1S(=O)(=O)Nc1ccc2c(c1)CC(=O)N([C@H](C)CO)C[C@H](C)[C@@H](CN(C)Cc1ccccc1)O2,-1.6,/,/,/
CC(=O)N(C)C[C@H]1Oc2ncc(-c3cccnc3)cc2C(=O)N([C@H](C)CO)C[C@@H]1C,-0.1,/,/,/
COc1ccc(-c2ccc(CCC(=O)O)n2NC(N)=O)cc1,0.2,-1.7,-2.3,6.3
C[C@@H](NC(=O)C[C@@H]1CC[C@@H]2[C@H](COC[C@@H](O)CN2C(=O)Nc2cc(Cl)cc(Cl)c2)O1)c1ccccc1,3.2,/,/,/
NC(=S)N/N=C1\CC(n2nnnc2-c2ccccc2Cl)C2COC1O2 (configuration not stated),-3.7,0.1,7.8*,-1.5
O=C(CN1CCN(c2ccccc2F)CC1)NC(=O)NCc1ccccc1,-0.5,1.8,-2.0,-0.9
O=C1c2cccc3c2N(CCC3)C(=O)C1(F)c1ccccc1 (configuration not stated),-1.0,0.2,-5.8,17.4
c1ccc(-c2sc3ccccc3c2-c2ccc(OCCN3CCCCC3)cc2)cc1,1.4,1.1,3.8,7.4
CCOC(=O)c1sc(NC(=O)CN2CCCC2)c(C(=O)OCC)c1C,/,-0.8,1.3,17.0
CC1=NNC(=O)/C1=C\c1cn(-c2ccccc2)nc1-c1ccc(F)cc1,/,3.2,/,30.5*
COc1ccc(NC(=O)c2cc(C3CC3)on2)c(OC)c1,8.2*,-0.2,0.5,18.0
CCOc1ccc2oc(C(=O)Nc3ccc4c(c3)OCO4)c(C)c2c1,-1.9,0.0,4.2,7.2
COc1cccc(/C=N/n2c(N)c(S(=O)(=O)c3cccs3)c3nc4ccccc4nc32)c1,/,-1.3,-5.1,-5.5
COc1ccc(S(=O)(=O)N2CCOCC2)cc1NC(=O)CCCOc1ccccc1,0.1,0.2,0.6,7.5
CCCNC(=O)N1CC2(C1)[C@H](c1ccccc1)[C@H](CO)N2CC1CC1,-1.8,/,/,/
COc1ccc2c3c([nH]c2c1)[C@H](CO)N(Cc1ccncc1)CC31CCN(C(=O)CN(C)C)CC1,1.0,/,/,/
Cc1cnc(NC(=O)CCc2ccccc2)s1,8.9*,-0.4,2.7,2.0
S=c1nc(NCCc2ccccc2Cl)c2ccccc2[nH]1,-0.6,12.1*,2.8,-1.8
CCn1c(C)cs/c1=N\S(=O)(=O)c1ccccc1,-1.6,-3.4,0.3,7.5
N#Cc1ccc(-c2cccs2)nc1SCc1cccnc1,9.0*,-1.5,1.9,-22.1
O=C(Nc1ccccc1C(=O)Nc1ccccc1)c1cccs1,0.4,9.0*,0.4,10.3
CCCCN(CC)C(=O)CSc1nc2ccccc2c(=O)n1CC1COc2ccccc2O1 (configuration not stated),/,-0.9,-1.9,6.5
SMILES,CFTR F508del cor,MC4R ag barr,SMARCA2 act,MC4R antagonist
C[C@@H]1CN([C@@H](C)CO)C(=O)c2cccc(NC(=O)Nc3ccc4c(c3)OCO4)c2O[C@H]1CN(C)S(=O)(=O)c1ccccc1,9.0*,/,/,/
COc1ccc(C(=O)OCc2nc(N)nc(Nc3ccccc3C)n2)cc1OC,8.4*,0.8,-1.4,-8.0
COc1ccc(NC(=O)c2nc(C)c(C3(C)CC(c4cccnc4)=NO3)s2)cc1 (configuration not stated),17.2*,-1.3,-3.4,-13.9
Cc1ccc(S(=O)(=O)c2ccc([N+](=O)[O-])o2)cc1,-7.3,-3.2,-12.4,88.4*
COc1cc(/C=C2/C(=N)N3C=CSC3=NC2=O)ccc1OCCCOc1c(C)cccc1C,0.6,8.4*,4.3,1.8
CCCOc1ccc(F)cc1-c1cc(C(=O)Nc2cc(OC)c(OC)c(OC)c2)[nH]n1,1.1,3.3,-6.5,7.2
COc1ccc(N2CCN(c3ccc(NC(=O)c4ccc5c(c4)OCO5)cc3C#N)CC2)cc1,/,0.3,/,16.8
COc1ccc2nc(C)cc(N/N=C/c3ccc(F)cc3)c2c1,-0.7,9.2*,-4.5,8.6
Cc1nc(N2CCC(C)CC2)c2c(C)c(C(=O)Nc3ccc(C)c(F)c3)sc2n1,/,1.8,0.8,11.9
Cc1cc(NC(=O)CSc2nc(C(C)C)nc3sc(C)c(C)c23)no1,1.2,8.4*,-1.9,-3.7
C[C@@H]1CN([C@H](C)CO)C(=O)c2cc(NS(=O)(=O)c3ccc(Cl)cc3)ccc2O[C@@H]1CN(C)Cc1ccc(-c2ccccc2)cc1,9.4*,/,/,/
CCOc1ccc(NC(=O)c2ccccc2NC(=O)CNC2CCCC(C)C2C)cc1 (configuration not stated),10.6*,2.5,-1.2,2.7
CCCNC(=O)N1[C@H](CO)[C@@H](c2ccc(C3=CCCC3)cc2)[C@@H]1CN(C)C(C)=O,8.1*,/,/,/
O=C(c1ccc(COc2ccc(Cl)cc2)o1)N1N=C(C(F)F)CC1(O)C(F)F (configuration not stated),/,8.7*,-7.2,-5.0
Cc1cc(C)cc(NS(=O)(=O)CCCS(=O)(=O)Nc2cc(C)cc(C)c2)c1,0.4,19.1*,-0.8,2.3
COc1ccc(S(=O)(=O)N2CC[C@H]3[C@H](CO)Nc4ccc(-c5cccc(C#N)c5)cc4[C@H]32)cc1,2.3,/,/,/
COC(=O)NCC(C)OC(=O)Nc1ccc(Cl)cc1 (configuration not stated),2.3,-0.4,-1.9,-0.7
O=C(Nc1ccccc1-c1ccccc1)C(c1ccccc1)c1ccccc1,/,9.4*,-0.7,0.7
CCC1CCCCN1S(=O)(=O)c1ccc(NC(=O)c2ccncc2)cc1 (configuration not stated),-1.3,-3.6,-3.8,5.5
OC[C@@H]1[C@@H](c2ccc(C#CC3(O)CCCC3)cc2)[C@H]2CN(Cc3ccccc3F)CCCCN12,8.4*,/,/,/
CC1C2CCC(C2)C1OC(=O)c1ccccc1C(=O)O (configuration not stated),9.4*,0.1,3.9,0.1
C[C@H]1CCCCO[C@@H](CN(C)C(=O)Nc2ccc(C(F)(F)F)cc2)[C@@H](C)CN([C@@H](C)CO)C(=O)c2cc(NC(=O)Nc3ccc4c(c3)OCO4)ccc2O1,8.1*,/,/,/
CCCCCCn1c(SCC(=O)Nc2cc(C)on2)nc2ccccc2c1=O,/,12.3*,2.5,9.6
C[C@@H]1CN([C@H](C)CO)C(=O)Cc2cc(NC(=O)Nc3ccc(F)cc3)ccc2O[C@H]1CN(C)Cc1ccncc1,0.4,/,/,/
